Consider 17 compounds from article PMC8458242 (Biochimie, 2021).

In one series the test system is CMV AD169. As to the kind of experiment: Anti-CMV activity in WS1 cell cultures. As to conditions: human fibroblast WS1 cell line infected with CMV AD169, 5 days, n=3. The format is cell-based, Human cytomegalovirus.
The nature of series [1]: Viability assay in WS1 cell cultures. As to conditions: human, WS1 cells. The series is classed as cell-based, human.
Series [2] in a line: Viability assay in MT-4 cell cultures. The series is classed as cell-based, Human. The following applies: human, MT-4 cells.
The subject of another series is CMV (AD169). Nature of the series: Anti-CMV activity in HIV-1/CMV coinfected human tissues ex vivo. The format is cell-based, Human cytomegalovirus. The following applies: for inhibition of number of CMV DNA copies/μL: HIV-1/CMV-coinfected human lymphoid tissue, 10 μM, 15 days. The essentials:
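Human tonsil tissue blocks (2-3 mm) cultured on collagen sponge at the air-liquid interface in RPMI 1640 with 15% FBS. Blocks pretreated with test compound (10 μM) 12 h before simultaneous infection with HIV-1 X4LAI.04 and CMV AD169 stocks. Medium changed every 3 days; 15 days at 37°C. CMV DNA in culture medium measured by real-time PCR, as percent of untreated control. Means ± SEM, 3 or 6 donors.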

The next series relates to HIV-1 (X4LAI.04). Nature of the series: Anti-HIV-1 activity in HIV-1/CMV coinfected human tissues ex vivo. The format is cell-based. The following applies: for inhibition of HIV-1 replication by controls: coinfected tissues, control drugs, concentration not given, n=3; for inhibition of cumulative production of p24gag: HIV-1/CMV-coinfected human lymphoid tissue, 10 μM, 15 days. Summed up:
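Tonsillar tissue blocks (2-3 mm) kept on collagen sponge at the air-liquid interface, RPMI 1640 with 15% FBS. Pretreated with test compound at 10 μM 12 h before coinoculation with HIV-1 X4LAI.04 and CMV AD169. Medium changed every 3 days; cultured 15 days at 37°C. p24gag in medium measured by Luminex bead assay, as percent of untreated control. Means ± SEM, 3 or 6 donors.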

For another series, the system named is CMV. As to conditions: cited from earlier work.
Series [3] has as its system MT-4 cells. The following applies: cited from earlier work.
Series [4] has as its system MT-4 cells. As to the kind of experiment: Viability assay in MT-4 cell cultures. The format is cell-based, Human.
A further series deals with WS1 cells. As to the kind of experiment: Viability assay in WS1 cell cultures. The series is classed as cell-based, human. As to conditions: read-out: Cytotoxicity CC50; WS1 cell line, MTT, three days.
Series [5] relates to esterase from porcine liver. Nature of the series: Hydrolysis of the compounds by esterase from porcine liver. The following applies: Tris-HCl buffer pH 8.2, 37 °C.
Another series deals with HIV-1 X4LAI.04. Nature of the series: Anti HIV-1 activity in human tonsillar tissue ex vivo. The format is cell-based. As to conditions: 12 days.
Series [6] has as its system esterase from porcine liver.
Where [7] appears, read: 1 nM (first of five concentrations ranging from 1 nM to 10 μM).
Setting [8] is: 10 μM (fifth of five concentrations ranging from 1 nM to 10 μM).
[9] abbreviates: fourth of five concentrations ranging from 1 nM to 10 μM.
[10] abbreviates: second of five concentrations ranging from 1 nM to 10 μM.
The mark [11] stands for this setting: third of five concentrations ranging from 1 nM to 10 μM.

The structures appear in SMILES notation. Entries after “also recorded” stand apart in the source; their conditions may differ. Read-outs that look alike come from different tables or passages of the source. Bounds are passed on as bounds.

In the case of `O=C(O)Cn1c(=O)ccn(CCCOc2ccc(Br)cc2)c1=O` [2a, [3-[3-(4-bromophenoxy)propyl]-2,6-dioxo-3,6-dihydropyrimidin-1(2H)-yl]acetic acid], the “Antiviral activity EC50 ± SD” value in the series with CMV AD169 was “inactive”. Besides, in [1], the CC50 at 3 days turned out to be 965 µM.
The compound `O=C(O)Cn1c(=O)ccn(CCCCCOc2ccc(Br)cc2)c1=O` [2b, [3-[5-(4-bromophenoxy)pentyl]-2,6-dioxo-3,6-dihydropyrimidin-1(2H)-yl]acetic acid] had a CC50 at 3 days in [1] of 749 µM.
Regarding `O=C(O)Cn1c(=O)ccn(CCCCCCOc2ccc(Br)cc2)c1=O` [2c, [3-[6-(4-bromophenoxy)hexyl]-2,6-dioxo-3,6-dihydropyrimidin-1(2H)-yl]acetic acid], the figures for the CC50 at 3 days in series [2] and in [1] were above 100 µM and 724 µM, respectively. The “inhibition of CMV by control compounds” value in the series on CMV (AD169) (coinfected tissues, control compounds, concentration not given, n=3) worked out at 68.6 ± 11.3%.
Take `O=C(O)Cn1c(=O)ccn(CCCCCCCCOc2ccc(Br)cc2)c1=O` [2d, [3-[8-(4-bromophenoxy)octyl]-2,6-dioxo-3,6-dihydropyrimidin-1(2H)-yl]acetic acid]: half-maximal cytotoxicity in [1] (CC50 at 3 days) was put at 90.5 µM.
For `O=C(O)Cn1c(=O)ccn(CCCCCCCCCCOc2ccc(Br)cc2)c1=O` [2e, [3-[10-(4-bromophenoxy)decyl]-2,6-dioxo-3,6-dihydropyrimidin-1(2H)-yl]acetic acid], in the series with CMV AD169, the “Antiviral activity EC50 ± SD” value was “inactive”. For the same compound, the CC50 at 3 days in [1] was determined as 164 µM.
On the same counts, the results for `O=C(O)Cn1c(=O)ccn(CCCCCCCCCCCCOc2ccc(Br)cc2)c1=O` [2f, [3-[12-(4-bromophenoxy)dodecyl]-2,6-dioxo-3,6-dihydropyrimidin-1(2H)-yl]acetic acid] are “inactive” and 22 µM.
Consider `Nc1ccn([C@@H]2CS[C@H](CO)O2)c(=O)n1` [3TC, (−)-L-2′,3′-dideoxy-3′-thiacytidine], for which the “inhibition of HIV-1 replication by controls” value in the series on HIV-1 (X4LAI.04) was 99.7 ± 0.2%. Moreover, in the series on CMV, the “effect on CMV replication / anti CMV activity” value was “no effect on CMV replication”. Besides, the CC50 in the series on MT-4 cells [3] was above 100 µM.
Take `Cc1cn([C@H]2C[C@H](N=[N+]=[N-])[C@@H](COC(=O)Cn3c(=O)ccn(CCCOc4ccc(Br)cc4)c3=O)O2)c(=O)[nH]c1=O` [3a, (3'-azido-3'-deoxytimidine)-2-(3-((4-bromophenoxy)propyl)-2,6-dioxo-2,3-dihydropyrimidin-1(6H)-yl)acetate]: the results for the CC50 in the series on MT-4 cells [4] and in the series on WS1 cells were 82.1 µM and 347 µM, respectively.
`Cc1cn([C@H]2C[C@H](N=[N+]=[N-])[C@@H](COC(=O)Cn3c(=O)ccn(CCCCCOc4ccc(Br)cc4)c3=O)O2)c(=O)[nH]c1=O` [3b, (3'-azido-3'-deoxytimidine)-2-(3-((4-bromophenoxy)pentyl)-2,6-dioxo-2,3-dihydropyrimidin-1(6H)-yl)acetate]: the CC50 in the series with MT-4 cells [4] was above 100 µM; with WS1 cells it was 173 µM. In addition, in series [5], the “T1/2 of hydrolysis by esterase” value lay in the range of 7 to 8 h.
As to `Cc1cn([C@H]2C[C@H](N=[N+]=[N-])[C@@H](COC(=O)Cn3c(=O)ccn(CCCCCCOc4ccc(Br)cc4)c3=O)O2)c(=O)[nH]c1=O` [3c, (3'-azido-3'-deoxytimidine)-2-(3-((4-bromophenoxy)hexyl)-2,6-dioxo-2,3-dihydropyrimidin-1(6H)-yl)acetate], the CC50 with MT-4 cells [4] was above 100 µM; with WS1 cells, 393 µM. For the same compound, the “inhibition of HIV-1 replication” value in the series on HIV-1 X4LAI.04 (setting [7]) stood at 0 ± 0.5%; in the series with HIV-1 X4LAI.04 (setting [8]) it was 96.2 ± 1.0%; with HIV-1 X4LAI.04 (setting [9]) it was 76.5 ± 3.3%; with HIV-1 X4LAI.04 (setting [10]), 17.9 ± 8.2%; in the series with HIV-1 X4LAI.04 (setting [11]), 31.4 ± 7.7%. Besides, the “inhibition of cumulative production of p24gag” value with HIV-1 (X4LAI.04) worked out at 97.2 ± 2.1%. In addition, in the series with CMV (AD169), the “inhibition of number of CMV DNA copies/μL” value turned out to be 86.9 ± 3.3%. Besides, the “T1/2 of hydrolysis by esterase” value in series [5] was in the range of 7 to 8 h.
For the compound `Cc1cn([C@H]2C[C@H](N=[N+]=[N-])[C@@H](COC(=O)Cn3c(=O)ccn(CCCCCCCCOc4ccc(Br)cc4)c3=O)O2)c(=O)[nH]c1=O` [3d, (3'-azido-3'-deoxytimidine)-2-(3-((4-bromophenoxy)octyl)-2,6-dioxo-2,3-dihydropyrimidin-1(6H)-yl)acetate], the CC50 in the series with MT-4 cells [4] is above 100 µM; in the series on WS1 cells it was 600 µM.
The matching figures for `Cc1cn([C@H]2C[C@H](N=[N+]=[N-])[C@@H](COC(=O)Cn3c(=O)ccn(CCCCCCCCCCOc4ccc(Br)cc4)c3=O)O2)c(=O)[nH]c1=O` [3e, (3'-azido-3'-deoxytimidine)-2-(3-((4-bromophenoxy)decyl)-2,6-dioxo-2,3-dihydropyrimidin-1(6H)-yl)acetate]: above 100 µM and 182 µM.
The matching figures for `Cc1cn([C@H]2C[C@H](N=[N+]=[N-])[C@@H](COC(=O)Cn3c(=O)ccn(CCCCCCCCCCCCOc4ccc(Br)cc4)c3=O)O2)c(=O)[nH]c1=O` [3f, (3'-azido-3'-deoxytimidine)-2-(3-((4-bromophenoxy)dodecyl)-2,6-dioxo-2,3-dihydropyrimidin-1(6H)-yl)acetate]: above 100 µM and 253 µM.
`Nc1ccn([C@@H]2CS[C@H](COC(=O)Cn3c(=O)ccn(CCCCCCOc4ccc(Br)cc4)c3=O)O2)c(=O)n1` [4c, ((−)-L-2′,3′-dideoxy-3′-thiacytidine)-2-(3-((4-bromophenoxy)hexyl)-2,6-dioxo-2,3-dihydropyrimidin-1(6H)-yl)acetate]: in the series on MT-4 cells [4], the CC50 is above 100 µM. Moreover, the “inhibition of HIV-1 replication” value in the series with HIV-1 X4LAI.04 (setting [7]) was 0.6 ± 0.2%; with HIV-1 X4LAI.04 (setting [8]) it was 99.6 ± 0.1%; with HIV-1 X4LAI.04 (setting [9]), 88.6 ± 2.9%; with HIV-1 X4LAI.04 (setting [10]), 14.6 ± 6.5%; in the series on HIV-1 X4LAI.04 (setting [11]) it was 45.7 ± 3.7%. Moreover, the “inhibition of cumulative production of p24gag” value with HIV-1 (X4LAI.04) is 99.4 ± 0.4%. The “inhibition of number of CMV DNA copies/μL” value with CMV (AD169) stood at 78.7 ± 1.7%. In series [5], the “T1/2 of hydrolysis by esterase” value is on record as “about 24 hrs”.
As for `Cc1cn([C@H]2C[C@H](N=[N+]=[N-])[C@@H](CO)O2)c(=O)[nH]c1=O` [AZT, 2',3'-dideoxy-3'-azidothymidine], the “inhibition of HIV-1 replication by controls” value in the series with HIV-1 (X4LAI.04) was 97.0 ± 1.6%. In addition, the “effect on CMV replication / anti CMV activity” value in the series with CMV was “does not have any anti CMV activity; also recorded: no effect on CMV replication”. Besides, the CC50 with MT-4 cells [3] is above 100 µM.
In [1], `Nc1nc(O)c2ncn(COC(CO)CO)c2n1` [GCV, ganciclovir, reference compound] came in with a half-maximal cytotoxic concentration (CC50) at 3 days of 500 µM.
`CC(=O)OC[C@H]1O[C@@H](n2cc(C)c(=O)[nH]c2=O)C[C@@H]1OC(C)=O` [Thymidine diacetate]: the “hydrolysis totally completed after” value in series [6] fell in the range of 5 to 6 h.

Usually CC50 stands for the concentration at which the toxic effect on the cells reaches its halfway point.
